Assay [1] has as its target Glycogen synthase kinase-3 (Homo sapiens) (UniProt P49840+P49841). The experiment in a line: Inhibition of GSK3 in human A-375 cells harbouring TCF/LEF luciferase reporter gene assessed as increase in wnt signaling incubated for 5 hrs by Bright-Glo luciferase assay. Type of assay: cell-based. In short, it runs like this: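 A375 cells carried a lentiviral TCF/LEF-responsive luciferase reporter, selected with puromycin 1 μg/ml for 3 days. Cells were seeded at 10,000 per well and moved to 2% FBS medium. Agents were given at 0.5 nmol/L–1 μmol/L for 5 h, and luciferase was read with Bright-Glo substrate.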
Background: Reporter assays use an easily measured gene product as a stand-in for the process of interest.

In assay [2] the test system is M14. Description: Antiproliferative activity against human M14 cells harboring BRAF V600E mutation assessed as reduction in cell viability incubated for 72 hrs by CellTitre-Glo assay. Type of assay: functional, cell-based. The note with it: M14, 72 h. The essentials: (§1)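 Cells seeded at 2,000 per well and left to adhere overnight. After 24 h, medium was switched to growth medium with 2% FBS. Test agent was added at 0.5 nmol/L to 10 μmol/L for 72 h. Viability was read by CellTiter-Glo luminescence. IC50 came from nonlinear regression sigmoidal dose-response fits.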

Another assay concerns SK-MEL-28. The experiment in a line: Antiproliferative activity against human SK-MEL-28 cells harboring BRAF V600E mutation assessed as reduction in cell viability incubated for 72 hrs by CellTitre-Glo assay. Type of assay: functional, cell-based. The note with it: SK-MEL-28, 72 h. In short, it runs like this: as §1
The test system of a further assay is CHL-1. Description: Antiproliferative activity against human CHL-1 cells assessed as reduction in cell viability incubated for 72 hrs by CellTitre-Glo assay. Type of assay: functional, cell-based. The note with it: CHL-1, 72 h. The essentials: as §1
The nature of assay [3]: Antiproliferative activity against human MEXF1792 cells harboring NRAS G13D mutation assessed as reduction in cell viability incubated for 72 hrs by CellTitre-Glo assay. The note with it: MEXF1792, 72 h. Type of assay: functional, cell-based. In short, it runs like this:
as §1

Assay [4] deals with A-375. The experiment in a line: Antiproliferative activity against human A-375 cells harboring BRAF V600E mutation assessed as reduction in cell viability incubated for 72 hrs by CellTitre-Glo assay. Type of assay: functional, cell-based. The conditions noted are these: A-375, 72 h. In short, it runs like this:
as §1

A short description of assay [5]: Antiproliferative activity against human MEXF1341 cells harboring NRAS Q61 mutation assessed as reduction in cell viability incubated for 72 hrs by CellTitre-Glo assay. Type of assay: functional, cell-based. The note with it: MEXF1341, 72 h. The essentials:
as §1

A short description of assay [6]: Antiproliferative activity against human MEXF276 cells harboring BRAF V600E mutation assessed as reduction in cell viability incubated for 72 hrs by CellTitre-Glo assay. Type of assay: functional, cell-based. The note with it: MEXF276, 72 h. The essentials:
as §1

The next assay deals with SK-MEL-2. Description: Antiproliferative activity against human SK-MEL-2 cells harboring NRAS Q61R mutation assessed as reduction in cell viability incubated for 72 hrs by CellTitre-Glo assay. Type of assay: functional, cell-based. The note with it: SK-MEL-2, 72 h. The essentials: as §1
Assay [7] can be described thus: Antiproliferative activity against human MEL1102 cells harboring NRAS Q61K mutation assessed as reduction in cell viability incubated for 72 hrs by CellTitre-Glo assay. The conditions noted are these: MEL1102, 72 h. Type of assay: functional, cell-based. In short, it runs like this:
as §1

Another assay deals with A2058. Description: Antiproliferative activity against human A2058 cells harboring BRAF V600E/PTEN null mutation assessed as reduction in cell viability incubated for 72 hrs by CellTitre-Glo assay. Type of assay: functional, cell-based. The note with it: A2058, 72 h. The essentials:
as §1

Assay [8] can be described thus: Antiproliferative activity against human MEXF462 cells harboring BRAF V600E mutation assessed as reduction in cell viability incubated for 72 hrs by CellTitre-Glo assay. Type of assay: functional, cell-based. The conditions noted are these: MEXF462, 72 h. The essentials: as §1
The subject of assay [9] is M14. The experiment in a line: Antiproliferative activity against human vemurafenib-resistant M14 cells harboring BRAF V600E mutation assessed as reduction in cell viability incubated for 72 hrs by CellTitre-Glo assay. Type of assay: functional, cell-based. The note with it: M14, 72 h. The essentials:
(§2)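 Resistant A375 or M14 lines were derived by growth in vemurafenib over 3 months. Cells were seeded at 2,000 per well and allowed to adhere overnight, then moved to 2% FBS growth medium. Agents were added at 0.5 nmol/L–10 μmol/L for 72 h. Viability was read by CellTiter-Glo, and IC50 was taken from sigmoidal nonlinear regression.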

Assay [10] relates to M14. The experiment in a line: Antiproliferative activity against human M14 cells transfected with beta-catenin shRNA assessed as reduction in cell viability incubated for 72 hrs by CellTitre-Glo assay. Type of assay: functional, cell-based. The essentials: (§3)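 A375 or M14 cells were transduced with lentiviral shRNA particles (target or control) at MOI 2 with polybrene 8 μg/ml. Puromycin selection at 2 μg/ml began 48 h later, and knockdown was checked by immunoblot. Cells were seeded at 2,000 per well in 2% FBS medium, exposed to agents for 72 h, and read by CellTiter-Glo.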

Assay [11] relates to A-375. The experiment in a line: Antiproliferative activity against human A-375 cells transfected with beta-catenin shRNA assessed as reduction in cell viability incubated for 72 hrs by CellTitre-Glo assay. Type of assay: functional, cell-based. The essentials: as §3
The test system of assay [12] is A-375. The experiment in a line: Antiproliferative activity against human vemurafenib-resistant A-375 cells harboring BRAF V600E mutation assessed as reduction in cell viability incubated for 72 hrs by CellTitre-Glo assay. Type of assay: functional, cell-based. The conditions noted are these: A-375, 72 h. The essentials:
as §2

The test system of assay [13] is A-375. The experiment in a line: Antiproliferative activity against human A-375 cells transfected with Axin1 shRNA assessed as reduction in cell viability incubated for 72 hrs by CellTitre-Glo assay. Type of assay: functional, cell-based. The essentials: as §3
The subject of assay [14] is M14. Description: Antiproliferative activity against human M14 cells transfected with Axin1 shRNA assessed as reduction in cell viability incubated for 72 hrs by CellTitre-Glo assay. Type of assay: functional, cell-based. In short, it runs like this:
as §3

Active and inactive are the calls of the source. The rule behind the calls is not given here. Bounds are passed on as bounds.

Chain of Glycogen synthase kinase-3 (Homo sapiens) (P49840 whole entry, looked up): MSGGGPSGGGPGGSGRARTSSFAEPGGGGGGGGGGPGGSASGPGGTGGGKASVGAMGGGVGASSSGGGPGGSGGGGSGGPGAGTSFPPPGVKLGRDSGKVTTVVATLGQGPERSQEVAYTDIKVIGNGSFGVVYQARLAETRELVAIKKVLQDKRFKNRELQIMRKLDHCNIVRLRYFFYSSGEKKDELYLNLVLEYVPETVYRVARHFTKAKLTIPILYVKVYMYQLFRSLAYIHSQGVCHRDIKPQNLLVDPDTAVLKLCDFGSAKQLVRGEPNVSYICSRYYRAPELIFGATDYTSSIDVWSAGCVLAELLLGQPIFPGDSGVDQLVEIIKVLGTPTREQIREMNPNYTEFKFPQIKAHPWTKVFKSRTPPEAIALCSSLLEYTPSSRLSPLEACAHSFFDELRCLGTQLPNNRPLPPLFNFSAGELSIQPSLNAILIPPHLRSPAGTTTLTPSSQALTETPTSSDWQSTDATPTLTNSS
Chain of Glycogen synthase kinase-3 (Homo sapiens) (P49841 whole entry, looked up): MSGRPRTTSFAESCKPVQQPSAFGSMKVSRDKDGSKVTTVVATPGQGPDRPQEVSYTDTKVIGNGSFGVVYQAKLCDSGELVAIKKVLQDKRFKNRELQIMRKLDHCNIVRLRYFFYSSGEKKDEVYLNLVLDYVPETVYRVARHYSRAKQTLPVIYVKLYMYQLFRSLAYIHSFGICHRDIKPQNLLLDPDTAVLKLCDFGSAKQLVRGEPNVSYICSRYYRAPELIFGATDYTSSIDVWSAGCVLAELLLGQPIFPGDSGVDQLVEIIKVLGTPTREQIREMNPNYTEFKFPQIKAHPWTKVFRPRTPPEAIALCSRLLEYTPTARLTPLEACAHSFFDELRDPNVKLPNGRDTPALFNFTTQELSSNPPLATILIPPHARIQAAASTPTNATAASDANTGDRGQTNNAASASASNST

As to `Nc1nc2ccc(OC(F)(F)F)cc2s1`, the inhibition result in assay [1] is “Active”.
With `CC(=O)O/N=C1/C(=C2/C(=O)Nc3cc(Br)ccc32)Nc2ccccc21` [6-BROMOINDIRUBIN-3'-ACETOXIME], the IC50 was 646 nM in the assay on M14 [2]; > 5000 nM in the assay on SK-MEL-28; 1460 nM in the assay with CHL-1; 4940 nM in assay [3]; 914 nM in the assay on A-375 [4]; 1150 nM in assay [5]. Also, the IC50 was determined as 954 nM in assay [6]; 942 nM in the assay with SK-MEL-2; 750 nM in assay [7]; 361 nM in the assay with A2058; 605 nM in assay [8]. The inhibition result in assay [1] is “Active”.
With `CCCS(=O)(=O)Nc1ccc(F)c(C(=O)c2c[nH]c3ncc(-c4ccc(Cl)cc4)cc23)c1F` [VEMURAFENIB], the IC50 in the assay with M14 [2] is 88 nM; in the assay with CHL-1, > 10000 nM; with A-375 [4], 102 nM; with M14 [9] it was 3860 nM; with SK-MEL-2, > 10000 nM; in [7] it was 1260 nM. In the assay on A-375 [12], the IC50 was 5480 nM. Further, the result in the assay with M14 [10], with A-375 [11], in the assay with A-375 [13] and in the assay on M14 [14] was Active.

Usually IC50 stands for the point on the concentration scale where inhibition reaches its midpoint.

The values are drawn from ChEMBL document CHEMBL5653620, “Activating the Wnt/β-Catenin Pathway for the Treatment of Melanoma--Application of LY2090314, a Novel Selective Inhibitor of Glycogen Synthase Kinase-3” (PLoS One, 2015).
